# Data as given in ChEMBL document CHEMBL1121834, “Aromatic retinoic acid analogues. Synthesis and pharmacological activity” (J Med Chem, 1981).
# Experiments:
# Type in all cases: functional
# [1] = biological target: T1, Ornithine decarboxylase (Mus musculus) (UniProt P00860); test: Inhibition of tumor promoter (TPA) -induced mouse epidermal ornithine decarboxylase (ODC) activity at 17 nmol dose level
# T1 sequence (whole entry): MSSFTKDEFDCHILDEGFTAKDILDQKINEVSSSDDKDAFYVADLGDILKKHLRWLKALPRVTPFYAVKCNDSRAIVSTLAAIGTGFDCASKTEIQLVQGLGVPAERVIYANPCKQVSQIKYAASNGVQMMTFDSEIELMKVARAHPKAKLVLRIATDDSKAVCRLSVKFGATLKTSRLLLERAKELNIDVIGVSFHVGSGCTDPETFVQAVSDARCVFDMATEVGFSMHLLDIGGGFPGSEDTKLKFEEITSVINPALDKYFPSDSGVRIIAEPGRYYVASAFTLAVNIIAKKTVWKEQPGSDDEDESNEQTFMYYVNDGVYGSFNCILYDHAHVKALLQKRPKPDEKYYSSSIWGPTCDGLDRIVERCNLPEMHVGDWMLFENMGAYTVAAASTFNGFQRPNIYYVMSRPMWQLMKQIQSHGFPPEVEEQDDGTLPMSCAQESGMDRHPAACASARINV
# Outline: (§1)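 Retinoid applied topically to mouse skin 1 h before topical TPA (12-O-tetradecanoylphorbol 13-acetate) to induce epidermal ODC. Dorsal skin from each group of mice was pooled and ODC activity assayed in triplicate. Activity is expressed as % inhibition of TPA-induced ODC relative to TPA-only controls (mean ± SE over groups).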
# [2] = biological target: T1, Ornithine decarboxylase (Mus musculus); test: Inhibition of tumor promoter (TPA) -induced mouse epidermal ornithine decarboxylase (ODC) activity at 170 nmol dose level; outline: as §1
# [3] = biological target: T1, Ornithine decarboxylase (Mus musculus); test: Inhibition of tumor promoter (TPA) -induced mouse epidermal ornithine decarboxylase (ODC) activity at 1.7 nmol dose level; outline: as §1
inhibition [1],inhibition [2],inhibition [3],SMILES
7%,,,CC1=C(/C=C/C(C)=C/C=C/c2ccccc2C(=O)O)C(C)(C)CCC1
25%,,,CC1=C(/C=C/C(C)=C/C=C/c2ccccc2O)C(C)(C)CCC1
0%,,,CCOC(=O)c1ccc(/C=C(C)/C=C/C2=C(C)CCCC2(C)C)cc1C
0%,,,CC1=C(/C=C/C(C)=C\C=C\c2ccccc2O)C(C)(C)CCC1
43%,64%,33%,CC1=C(/C=C/C(C)=C\c2ccc(C(=O)O)cc2)C(C)(C)CCC1
77%,87%,62%,CC1=C(/C=C/C(C)=C/c2ccc(C(=O)O)cc2)C(C)(C)CCC1
71%,,,CCOC(=O)c1ccc(/C=C(C)/C=C/C23OC2(C)CCCC3(C)C)cc1 (stereo unspecified)
